# In ChEMBL document CHEMBL3414540, “Synthesis, crystal structure and effect of indeno[1,2-b]indole derivatives on prostate cancer in vitro. Potential effect against MMP-9” (Eur J Med Chem, 2015):
# Activity calls are given as the source filed them. The rule behind the calls is not given here.
# Columns and labels:
# [1] = (§1) Cytotoxicity against rat MAT-LyLu cells after 72 hrs by XTT assay; assay type: functional, cell-based; conditions: MAT-Ly-Lu
# Summary of the method: (§2)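 Compounds in DMSO (5-100 µg/ml, final DMSO <0.2%) were added for 72 h. XTT was then added (4 h, 37°C) and formazan read at 492 nm. IC50 is the 50% viability drop versus vehicle. Three experiments, five wells each, mean ± SEM.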
# [2] = test system: LNCaP; assay: Cytotoxicity against human LNCAP cells after 72 hrs by XTT assay; assay type: functional, cell-based; summary of the method: as §2
# [3] = (§3) Cytotoxicity against human PC3 cells after 72 hrs by XTT assay; assay type: functional, cell-based; conditions: PC-3, 72 h; summary of the method: as §2
# [4] = test system: MAT-Ly-Lu; assay: as §1; assay type: functional, cell-based; summary of the method: as §2
# [5] = test system: PC-3; assay: as §3; assay type: functional, cell-based; summary of the method: as §2
# [6] = test system: LNCaP; assay: Inhibition of cell invasion of human LNCAP cells pre-treated at cytotoxic IC50 level followed by further 18 hrs incubation by matrigel coated Boyden chamber assay; assay type: functional, cell-based
# Summary of the method: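 LNCaP cells (1×10^5 cells/ml) were pretreated for 24 h, then seeded in serum-free medium onto a Matrigel-coated […] membrane over medium with 20% FBS (18 h, 37°C). Invaded cells were stained with calcein (4 µg/ml in HBSS, 1 h) and fluorescence read at 485/530 nm. Inhibition is relative to vehicle. Three independent experiments, mean ± SEM.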
# [7] = Inhibition of clonogenic potential of human PC3 cells grown on semi-soft agar medium assessed as colony formation at cytotoxic IC50 level incubated for 2 weeks post dose by crystal violet staining based light microscopy relative to control; assay type: functional, PC-3; parameters: scale not given: the % may be the effect or the level left
# Summary of the method: (§4)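 Cells (1×10^5) in RPMI with 20% FBS and 0.3% Noble agar were layered over a 0.6% agar/RPMI base, held 15 min at room temperature, then incubated 24 h at 37°C. Compound in 1 mL medium was added the next day. After 2 weeks, cells were stained with 0.01% crystal violet (18 h, 37°C). Colony number and relative size were scored by light microscopy against vehicle. Three independent experiments, mean ± SEM.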
# [8] = Inhibition of clonogenic potential of rat MAT-LyLu cells grown on semi-soft agar medium assessed as colony formation at cytotoxic IC50 level incubated for 2 weeks post dose by crystal violet staining based light microscopy relative to control; assay type: functional, MAT-Ly-Lu; parameters: scale not given: the % may be the effect or the level left; summary of the method: as §4
# [9] = Inhibition of clonogenic potential of rat MAT-LyLu cells grown on semi-soft agar medium assessed as relative colony size ratio at cytotoxic IC50 level incubated for 2 weeks post dose by crystal violet staining based light microscopy (reference value: 1 +/- 0.05); assay type: functional, MAT-Ly-Lu; summary of the method: as §4
# [10] = Inhibition of clonogenic potential of human PC3 cells grown on semi-soft agar medium assessed as relative colony size ratio at cytotoxic IC50 level incubated for 2 weeks post dose by crystal violet staining based light microscopy (reference value: 1 +/- 0.3); assay type: functional, PC-3; summary of the method: as §4
# [11] = test system: LNCaP; assay: Inhibition of clonogenic potential of human LNCAP cells grown on semi-soft agar medium assessed as colony formation at cytotoxic IC50 level incubated for 2 weeks post dose by crystal violet staining based light microscopy relative to control; assay type: functional; parameters: scale not given: the % may be the effect or the level left; summary of the method: as §4
# [12] = test system: PC-3; assay: Inhibition of EGF-induced cell migration of human PC3 cells at cytotoxic IC50 level incubated for 24 hrs in presence of EGF by light microscopy based wound healing assay; assay type: functional
# Summary of the method: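 PC-3 cells (8×10^4 per well) were grown to confluence (48 h, 37°C) and the monolayer scratched with a pipette tip. After a PBS wash, compound in fresh medium was added with […] (1 pg/ml) for 24 h. Wound area was imaged at 0 and 24 h and expressed as % closure of the original wound. Three independent experiments, mean ± SEM.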
# [13] = test system: LNCaP; assay: Inhibition of clonogenic potential of human LNCAP cells grown on semi-soft agar medium assessed as relative colony size ratio at cytotoxic IC50 level incubated for 2 weeks post dose by crystal violet staining based light microscopy (reference value: 1 +/- 0.3); assay type: functional; summary of the method: as §4
# [14] = molecular target: Matrix metalloproteinase-9 (Homo sapiens) (UniProt P14780); assay: Inhibition of MMP9 in human PC3 cells assessed as reduction in MMP-mediated gelatinolytic activity at cytotoxic IC50 level incubated for 24 hrs by zymography; assay type: cell-based; conditions: PC-3
# Summary of the method: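 PC-3 cells at 80% confluence were washed with PBS and treated in serum-free medium (24 h, 37°C). Conditioned medium was mixed 0.75:0.25 with sample buffer lacking mercaptoethanol and run on 10% SDS gels copolymerized with gelatin (1 mg/mL). MMP-9 lysis zones were quantified as % activity relative to vehicle. Three experiments, mean ± SEM.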
# Sequence of Matrix metalloproteinase-9 (Homo sapiens) (P14780 whole entry): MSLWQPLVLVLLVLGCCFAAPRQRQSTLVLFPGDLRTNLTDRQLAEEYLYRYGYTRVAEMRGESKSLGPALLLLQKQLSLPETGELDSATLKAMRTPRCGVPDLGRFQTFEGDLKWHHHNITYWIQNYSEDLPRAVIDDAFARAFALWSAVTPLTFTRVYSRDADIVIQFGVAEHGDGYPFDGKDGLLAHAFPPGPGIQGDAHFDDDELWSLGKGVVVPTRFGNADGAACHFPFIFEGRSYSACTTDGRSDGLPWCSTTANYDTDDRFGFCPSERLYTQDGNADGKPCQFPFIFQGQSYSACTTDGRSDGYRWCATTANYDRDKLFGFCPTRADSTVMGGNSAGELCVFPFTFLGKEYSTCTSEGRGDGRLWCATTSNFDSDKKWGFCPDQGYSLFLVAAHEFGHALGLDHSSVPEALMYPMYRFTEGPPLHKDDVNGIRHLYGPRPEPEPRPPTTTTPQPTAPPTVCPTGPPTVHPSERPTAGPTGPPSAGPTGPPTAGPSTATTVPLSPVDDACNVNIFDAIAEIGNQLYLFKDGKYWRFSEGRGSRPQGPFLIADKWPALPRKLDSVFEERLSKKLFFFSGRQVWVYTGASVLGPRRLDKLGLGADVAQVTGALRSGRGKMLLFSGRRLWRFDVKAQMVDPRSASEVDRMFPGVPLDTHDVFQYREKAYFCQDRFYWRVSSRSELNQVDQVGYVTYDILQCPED
SMILES,IC50 [1],IC50 [2],IC50 [3],other results
COc1cc(N2C3=C(C(=O)CCC3)[C@]3(O)C(=O)c4ccccc4[C@]23O)cc(OC)c1OC (racemic),> 100 µg/mL,> 100 µg/mL,> 100 µg/mL,
Cc1cc(N)c2ccccc2[n+]1CCCCCCCCCC[n+]1c(C)cc(N)c2ccccc21 [DEQUALINIUM],10.3 µg/mL,4.94 µg/mL,24.6 µg/mL,inhibition [4]: Dose-dependent effect; inhibition [2]: Dose-dependent effect; inhibition [5]: Dose-dependent effect
COc1ccc(N2C3=C(C(=O)CCC3)[C@]3(O)C(=O)c4ccccc4[C@]23O)c(OC)c1 (racemic),> 100 µg/mL,> 100 µg/mL,> 100 µg/mL,
CC1(C)CC(=O)C2=C(C1)N(c1ccc(Cl)c(Cl)c1)[C@@]1(O)c3ccccc3C(=O)[C@@]21O (racemic),5.96 µg/mL,9.57 µg/mL,10.7 µg/mL,inhibition [6]: Active; inhibition [4]: Dose-dependent effect; Activity [7]: 0%; Activity [8]: 6.35%; Ratio [9]: 0.16; Ratio [10]: 0; Activity [11]: 0%; inhibition [12]: Active; Ratio [13]: 0; inhibition [14]: Active; inhibition [2]: Dose-dependent effect; inhibition [5]: Dose-dependent effect
Cc1ccccc1N1C2=C(C(=O)CCC2)[C@]2(O)C(=O)c3ccccc3[C@]12O (racemic),> 100 µg/mL,> 100 µg/mL,> 100 µg/mL,
COc1ccc(N2C3=C(C(=O)CCC3)[C@]3(O)C(=O)c4ccccc4[C@]23O)cc1 (racemic),> 100 µg/mL,> 100 µg/mL,> 100 µg/mL,
Cc1cccc(N2C3=C(C(=O)CCC3)[C@]3(O)C(=O)c4ccccc4[C@]23O)c1 (racemic),> 100 µg/mL,> 100 µg/mL,> 100 µg/mL,
COc1ccc(N2C3=C(C(=O)CC(C)(C)C3)[C@]3(O)C(=O)c4ccccc4[C@]23O)cc1 (racemic),> 100 µg/mL,> 100 µg/mL,> 100 µg/mL,
COc1ccc(N2C3=C(C(=O)CC(C)(C)C3)[C@]3(O)C(=O)c4ccccc4[C@]23O)cc1OC (racemic),> 100 µg/mL,> 100 µg/mL,> 100 µg/mL,
COc1ccccc1N1C2=C(C(=O)CCC2)[C@]2(O)C(=O)c3ccccc3[C@]12O (racemic),> 100 µg/mL,> 100 µg/mL,> 100 µg/mL,
Cc1ccc(N2C3=C(C(=O)CC(C)(C)C3)[C@]3(O)C(=O)c4ccccc4[C@]23O)cc1C (racemic),> 100 µg/mL,> 100 µg/mL,> 100 µg/mL,
CC1(C)CC(=O)C2=C(C1)N(c1ccc(Br)cc1)[C@@]1(O)c3ccccc3C(=O)[C@@]21O (racemic),> 100 µg/mL,> 100 µg/mL,> 100 µg/mL,
COc1ccc(OC)c(N2C3=C(C(=O)CCC3)[C@]3(O)C(=O)c4ccccc4[C@]23O)c1,> 100 µg/mL,> 100 µg/mL,> 100 µg/mL,
Cc1cc(C)cc(N2C3=C(C(=O)CC(C)(C)C3)[C@]3(O)C(=O)c4ccccc4[C@]23O)c1 (racemic),> 100 µg/mL,> 100 µg/mL,> 100 µg/mL,
Cc1ccccc1N1C2=C(C(=O)CC(C)(C)C2)[C@]2(O)C(=O)c3ccccc3[C@]12O (racemic),> 100 µg/mL,> 100 µg/mL,> 100 µg/mL,
O=C1CCCC2=C1[C@]1(O)C(=O)c3ccccc3[C@]1(O)N2c1ccc(Cl)cc1 (racemic),> 100 µg/mL,79.2 µg/mL,67.9 µg/mL,inhibition [4]: Dose-dependent effect; inhibition [2]: Dose-dependent effect; inhibition [5]: Dose-dependent effect
CC1(C)CC(=O)C2=C(C1)N(c1ccc(Cl)cc1)[C@@]1(O)c3ccccc3C(=O)[C@@]21O (racemic),> 100 µg/mL,66.2 µg/mL,76.6 µg/mL,inhibition [4]: Dose-dependent effect; inhibition [2]: Dose-dependent effect; inhibition [5]: Dose-dependent effect
Cc1ccc(C)c(N2C3=C(C(=O)CCC3)[C@]3(O)C(=O)c4ccccc4[C@]23O)c1 (racemic),> 100 µg/mL,> 100 µg/mL,> 100 µg/mL,

SMILES,IC50 [1],IC50 [2],IC50 [3],other results
Cc1cc(C)cc(N2C3=C(C(=O)CCC3)[C@]3(O)C(=O)c4ccccc4[C@]23O)c1 (racemic),> 100 µg/mL,> 100 µg/mL,> 100 µg/mL,
COc1cccc(N2C3=C(C(=O)CC(C)(C)C3)[C@]3(O)C(=O)c4ccccc4[C@]23O)c1 (racemic),> 100 µg/mL,> 100 µg/mL,> 100 µg/mL,
COc1cc(N2C3=C(C(=O)CC(C)(C)C3)[C@]3(O)C(=O)c4ccccc4[C@]23O)cc(OC)c1OC (racemic),> 100 µg/mL,> 100 µg/mL,> 100 µg/mL,
COc1ccc(OC)c(N2C3=C(C(=O)CC(C)(C)C3)[C@]3(O)C(=O)c4ccccc4[C@]23O)c1 (racemic),> 100 µg/mL,> 100 µg/mL,> 100 µg/mL,
Cc1ccc(C)c(N2C3=C(C(=O)CC(C)(C)C3)[C@]3(O)C(=O)c4ccccc4[C@]23O)c1 (racemic),> 100 µg/mL,> 100 µg/mL,> 100 µg/mL,
Cc1ccc(N2C3=C(C(=O)CCC3)[C@]3(O)C(=O)c4ccccc4[C@]23O)cc1C (racemic),> 100 µg/mL,> 100 µg/mL,> 100 µg/mL,
Cc1ccc(N2C3=C(C(=O)CC(C)(C)C3)[C@]3(O)C(=O)c4ccccc4[C@]23O)cc1 (racemic),> 100 µg/mL,> 100 µg/mL,> 100 µg/mL,
COc1ccc(N2C3=C(C(=O)CCC3)[C@]3(O)C(=O)c4ccccc4[C@]23O)cc1OC (racemic),> 100 µg/mL,> 100 µg/mL,> 100 µg/mL,
O=C1CCCC2=C1[C@]1(O)C(=O)c3ccccc3[C@]1(O)N2c1ccc(Br)cc1 (racemic),> 100 µg/mL,> 100 µg/mL,> 100 µg/mL,
COc1ccccc1N1C2=C(C(=O)CC(C)(C)C2)[C@]2(O)C(=O)c3ccccc3[C@]12O (racemic),> 100 µg/mL,> 100 µg/mL,> 100 µg/mL,
COc1cccc(N2C3=C(C(=O)CCC3)[C@]3(O)C(=O)c4ccccc4[C@]23O)c1 (racemic),> 100 µg/mL,> 100 µg/mL,> 100 µg/mL,
Cc1ccc(N2C3=C(C(=O)CCC3)[C@]3(O)C(=O)c4ccccc4[C@]23O)c(C)c1 (racemic),> 100 µg/mL,> 100 µg/mL,> 100 µg/mL,
Cc1ccc(N2C3=C(C(=O)CCC3)[C@]3(O)C(=O)c4ccccc4[C@]23O)cc1 (racemic),> 100 µg/mL,> 100 µg/mL,> 100 µg/mL,
Cc1cccc(N2C3=C(C(=O)CC(C)(C)C3)[C@]3(O)C(=O)c4ccccc4[C@]23O)c1 (racemic),> 100 µg/mL,> 100 µg/mL,> 100 µg/mL,
COc1ccc(N2C3=C(C(=O)CC(C)(C)C3)[C@]3(O)C(=O)c4ccccc4[C@]23O)c(OC)c1 (racemic),> 100 µg/mL,> 100 µg/mL,> 100 µg/mL,
Cc1ccc(N2C3=C(C(=O)CC(C)(C)C3)[C@]3(O)C(=O)c4ccccc4[C@]23O)c(C)c1 (racemic),> 100 µg/mL,> 100 µg/mL,> 100 µg/mL,
O=C1CCCC2=C1[C@]1(O)C(=O)c3ccccc3[C@]1(O)N2c1ccc(Cl)c(Cl)c1 (racemic),75.2 µg/mL,53.9 µg/mL,47.8 µg/mL,inhibition [4]: Dose-dependent effect; inhibition [2]: Dose-dependent effect; inhibition [5]: Dose-dependent effect
